Screening data: PubChem, several laboratories
Hits are enriched below; roughly 3.8% of the tested compounds scored in any of these assays.
TMEM16A inh – mouse TMEM16A channel inhibition, primary screen | 310,000 compounds, 1.2% hits | normalized B-score (activity score, 25-100; higher = stronger inhibition) at 10 µM | HEK293 TMEM16A/YFP iodide influx fluorescence, ionomycin | Q8BHY3;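 active = ratio plate-corrected score three or more library SD toward inhibition, starting fluorescence score within five deviations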;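 also: score derived from kinetic fluorescence span divided by baseline fluorescence per well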
MC4R ag barr – human MC4R agonism via beta-arrestin | 360,000 compounds, 0.98% hits | activation, % at 8.9 µM | P32245 | AID 540308 | U2OS MC4R beta-arrestin complementation, luminescence; percent of melanotan II response, DMSO zero;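 active = activation above a per-plate cutoff, the mean activation of sample wells on that plate plus 3 SD, cut at about 8% in these data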
Beta apoptosis – beta cell apoptosis inhibition. INS-1E cytokine-induced death, ATP luminescence, 48 h; percent of positive-control rescue, neutral wells zero. protection from apoptosis, % (concentration not given with the values). 300,000 compounds, 0.8% hits. AID 435005;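 active = Every replicate reaches about 75%, or at least half do and their mean reaches it too, limit read from the data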;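 also: higher means more ATP so stronger rescue from cytokine killing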
CSC inhib – blocks cancer stem cells. cancer stem cell-like cells viability, luminescence. inhibition, % at 7.5 µM. 300,000 compounds, 1.1% hits. AID 2717; in the data active = inhibition above about 75%; tested in HMLE shEcad cells
TMEM16A act – activators or potentiators of mouse TMEM16A chloride channel. B-score at 10 µM. HEK293 TMEM16A/YFP-H148Q/I152L, iodide quench fluorescence; hits give low values. 340,000 compounds, 0.3% hits. Q8BHY3;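 active = fluorescence-ratio B-score plate-corrected deviation score at least 3 library SD below zero, with starting fluorescence score within 5 deviations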;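 also: channel opened by trigger with iodide after compound preincubation; score built on the fluorescence ratio of max minus min over baseline; more negative score means more quench and so TMEM16A activation or potentiation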
MC4R antagonist – human MC4R antagonism in cAMP assay; P32245; MC4R-expressing cells, MTII-stimulated cAMP, LANCE TR-FRET; inhibition, % at 6.5 µM; 360,000 compounds, 0.48% hits; AID 540295;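 active = inhibition above its plate's cutoff, the mean of tested wells on that plate plus 3 SD, cut at about 29% in these data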
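Assay system: human MC4R-expressing U2OS cells; reagent: Melanotan II stimulation of cells; dosing: 6.5 µM single dose; timing: compound 30 min, challenge 1 h, detection 1 h; signal: TR-FRET cAMP assay; replicates: one well per compound, no replicates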
Large screens that a line does not name were inactive.

C1=C(CCNc2ncnc3nc[nH]c23)CCCC1	TMEM16A inh 25
COC1=C(Nc2ccccc2)C(=O)c2ccccc2C1=O	Beta apoptosis 95.4 (no result: CSC inhib)
CC(=O)c1ccc(N(C(=O)CNC(=O)c2ccco2)C(C(=O)NC2CCCC2)c2ccncc2)cc1 (stereo unspecified)	none (no result: CSC inhib)
O=C(CN1CCOCC1)Nc1ccc(NC(=O)c2ccccc2F)cc1	none
N#C/C(=C/c1ccco1)C(N)=S	none
C/C(=N/NC(=O)c1ccc(C(C)(C)C)cc1)c1ccccn1	Beta apoptosis 111
N#Cc1nc(-c2ccc(OCc3ccccc3)cc2)oc1NCc1cccnc1	none
Cc1ccc(NC(=O)c2sc(N)nc2-c2ccccc2)cc1C	none
COC(=O)c1ccc(CN(c2ccc(C(=O)O)c(O)c2)S(=O)(=O)c2ccc(Cl)c([N+](=O)[O-])c2)cc1	TMEM16A inh 100, CSC inhib 92
COc1ccccc1C(c1nnnn1C1CCCC1)N1CCN2CCCC2C1 (stereo unspecified)	TMEM16A act -12 (no result: Beta apoptosis, CSC inhib)
Cc1cccc(C)c1OC(=O)CN1C(=O)c2ccccc2C1=O	none (no result: Beta apoptosis)
COc1ccc(C2/C=C\CN(C(=O)C3CC3)[C@H](Cc3ccccc3)C(=O)N2Cc2ccc(F)cc2)cc1 (stereo partly specified)	Beta apoptosis 86
CN(CC(=O)NCCc1ccc(Cl)cc1)S(=O)(=O)c1cccs1	none
CC(=O)NC(C)c1cc(Cl)c2cccnc2c1O (stereo unspecified)	Beta apoptosis 92.4 (no result: TMEM16A inh)
N#C/C(=N\Nc1ccc(Cl)cc1)C(N)=S	TMEM16A inh 100
CC[C@]1(c2ccccc2OC)ON(c2ccccc2C(F)(F)F)C1=O	Beta apoptosis 87 (no result: TMEM16A inh, MC4R ag barr, TMEM16A act, MC4R antagonist)
CN(C)N=Nc1ccc(S(N)(=O)=O)cc1	none
CC1N(O)C(c2ccc(Cl)cc2Cl)N(O)C1(C)C (stereo unspecified)	none
CCOC(=O)N1CCN(Cc2cc(=O)oc3ccc(Cl)cc23)CC1	none
CC[C@H](C)Cc1cn([C@@H](CCCCNC(=O)OC(C)(C)C)C(=O)NCCCCCCCCCCC(=O)N2CCN(C(=O)OC(C)(C)C)CC2)nn1	Beta apoptosis 82
COc1ccc(C(=O)NNc2ccccc2)cc1OC	CSC inhib 83
C/C(=N\NC(=S)Nc1ccccc1C)c1cc2ccccc2o1	Beta apoptosis 77.8
CCOCCCNC(=O)c1cc2c(s1)-c1ccccc1SC2	none
C[C@H]1CN([C@@H](C)CO)C(=O)c2cccc(NC(=O)Nc3ccc(C(F)(F)F)cc3)c2O[C@@H]1CN(C)S(=O)(=O)c1ccc(Cl)cc1	CSC inhib 130 (no result: TMEM16A inh)
CC(C)CN1CCC1(C)C(=O)Nc1cc(-c2ccccc2)nn1C (stereo unspecified)	none (no result: TMEM16A inh, Beta apoptosis, CSC inhib, TMEM16A act)
C=CCn1c(C)cc(-c2csc(NCC)n2)c1C	TMEM16A act -5.4
N#CC1=C(N)NC(SCc2ccccc2)=C(C#N)C12CCCC2	CSC inhib 78, TMEM16A act -5.1
C=CCn1c(SCC(=O)Nc2sccc2C(N)=O)nc2sc(C)c(C)c2c1=O	none (no result: Beta apoptosis, CSC inhib)
CC(C)(C)c1ccc2c(c1)OC(C(=O)N/N=C\c1ccncc1)CO2 (stereo unspecified)	none
Cn1nc(C(=O)NCC2COc3ccccc3O2)c2ccccc2c1=O (stereo unspecified)	none (no result: TMEM16A inh, CSC inhib)
Oc1c(C(Nc2nc3ccccc3s2)c2ccco2)ccc2cccnc12 (stereo unspecified)	Beta apoptosis 103.3, CSC inhib 119.6
O=C(OCCN1CCCCC1)c1ccc(Cl)cc1	none
Cc1ccc(NC(=O)C(=O)NCCOc2ccc(Cl)cc2)c(C)c1	MC4R ag barr 8.8 (no result: Beta apoptosis, CSC inhib)
Clc1ccccc1Cn1c(/C=C/c2ccco2)nc2ccccc21	CSC inhib 112
Cc1ccc(C(=O)NC(=S)NCC(=O)c2ccccc2)cc1	MC4R ag barr 11
c1ccc(-c2nc3nonc3nc2-c2ccccc2)cc1	Beta apoptosis 135
CCOC(=O)C1(C)CCCCCN1C(=O)c1ccc(C(=O)OC)cc1 (stereo unspecified)	none (no result: TMEM16A inh, Beta apoptosis, CSC inhib, TMEM16A act)
COc1cc(/C=C2\COC/C(=C\c3ccc(O)c(OC)c3)C2=O)ccc1O	CSC inhib 87
CN(N)c1nc(-c2ccccc2)cc(-c2ccccc2)n1	none
CCOC(=O)c1ccc(Nc2ncnc3c2cnn3C)cc1	none
CCCCCCc1ccc(N2C[C@H](Cc3ccccc3)[C@@H](CC(=O)Nc3ccccc3)C2=O)cc1	Beta apoptosis 104
O=C(Nc1ccccc1Cl)c1cc[n+]([O-])cc1	none
CN(C(=O)COC(=O)c1ccccc1C(=O)c1ccccc1)c1ccccc1	none (no result: TMEM16A inh)
C/C(=N/OC(=O)c1ccc(C)cc1)c1cccs1	none
CCCCNC(=S)N(C)/N=C/c1ccc2c(c1)OCO2	CSC inhib 83
C=CCn1c(SCc2c(C)noc2C)nc2sc3c(c2c1=O)CCCC3	none
COc1cccc(C(=O)O/N=C(\N)c2ccc([N+](=O)[O-])cc2)c1OC	MC4R ag barr 8.6
CN(C(=O)c1cccc(NC(=O)Cc2ccc(NC(=O)C3CCCN(C(=O)C4CCCCC4)C3)cc2)c1)C1CCC1 (stereo unspecified)	none (no result: TMEM16A inh, Beta apoptosis, CSC inhib)
CCOc1cc(/C=N/NC(=O)CN2CCOCC2)ccc1OCc1ccccc1	none
CC(C)C(=O)NC(c1cccc([N+](=O)[O-])c1)c1ccc2cccnc2c1O (stereo unspecified)	CSC inhib 99.7 (no result: Beta apoptosis)
COc1ccc(-c2cc(=O)n(-c3nc4ccccc4[nH]3)[nH]2)cc1	CSC inhib 104
Nn1c(SCC(=O)Nc2cccc(Br)c2)nnc1C1CC1	none (no result: TMEM16A inh)
c1ccc(CNc2cncnc2)cc1	none
COc1ccc(C(NC(C)=O)c2cc(Cl)c3cccnc3c2O)cc1OC (stereo unspecified)	Beta apoptosis 94.5
Cc1ccc(NC(=S)N(Cc2ccc(Cl)cc2)Cc2ccc(C(=O)O)cc2)cc1Cl	TMEM16A inh 25
Cc1cccc(OCc2nnc(SCC(=O)Nc3ccc(C)c(Cl)c3)o2)c1	MC4R ag barr 27
